The test system of assay [1] is SN12C. The assay is described as follows: Cytotoxicity against human SN12C cells. The format is functional. In outline:
(§1)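 NCI-60 screen (NCI-DTP): one-dose prescreen at 10 μM, then five concentrations from 100 μM to 10 nM for compounds passing the cutoff. GI50 (50% growth inhibition) interpolated from the five-dose data. Single determination.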

For assay [2], the system named is SF-539. The experiment in a line: Cytotoxicity against human SF539 cells. The format is functional. In outline:
as §1

The nature of assay [3]: Cytotoxicity against human OVCAR3 cells. The following applies: OVCAR-3. The format is functional. In outline: as §1
Assay [4] concerns MCF7. The assay is described as follows: Cytotoxicity against human MCF7 cells. The format is functional. In outline: as §1
Assay [5] has as its system DU-145. The assay is described as follows: Cytotoxicity against human DU145 cells. Format: functional. In outline: as §1
The target in assay [6] is T1, DNA topoisomerase 1 (Homo sapiens) (UniProt P11387).
T1 sequence (whole entry): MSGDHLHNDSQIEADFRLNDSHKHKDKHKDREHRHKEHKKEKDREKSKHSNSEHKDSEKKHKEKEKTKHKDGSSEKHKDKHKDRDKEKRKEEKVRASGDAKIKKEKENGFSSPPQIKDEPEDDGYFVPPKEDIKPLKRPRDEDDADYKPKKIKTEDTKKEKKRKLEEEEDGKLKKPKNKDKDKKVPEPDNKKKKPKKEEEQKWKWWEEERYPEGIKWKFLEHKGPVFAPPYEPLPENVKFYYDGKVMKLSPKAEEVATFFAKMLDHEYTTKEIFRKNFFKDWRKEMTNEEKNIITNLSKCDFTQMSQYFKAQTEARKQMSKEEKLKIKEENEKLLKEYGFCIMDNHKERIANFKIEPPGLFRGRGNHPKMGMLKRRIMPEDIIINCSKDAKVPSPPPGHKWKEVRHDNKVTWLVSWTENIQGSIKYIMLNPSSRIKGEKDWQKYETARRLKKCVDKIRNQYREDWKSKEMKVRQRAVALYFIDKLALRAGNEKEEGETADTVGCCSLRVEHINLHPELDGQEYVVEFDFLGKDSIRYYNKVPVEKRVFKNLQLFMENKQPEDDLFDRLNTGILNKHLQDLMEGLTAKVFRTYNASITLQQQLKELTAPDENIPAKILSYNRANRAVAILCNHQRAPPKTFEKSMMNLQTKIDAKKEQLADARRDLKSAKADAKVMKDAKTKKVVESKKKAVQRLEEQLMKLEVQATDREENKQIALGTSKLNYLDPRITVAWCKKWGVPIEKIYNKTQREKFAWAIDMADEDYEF
The experiment in a line: Inhibition of human recombinant Top1 expressed in baculovirus-infected insect Sf9 cells using 3'-[32P]-end-labeled 117 bp DNA as substrate assessed as inhibition of DNA cleavage after 20 mins by PAGE analysis relative to 1 uM camptothecin. In outline:
(§2)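 About 2 nM 3′-[32P]-end-labeled 117-bp DNA (Klenow fill-in with [α32P]dGTP) incubated with recombinant Top1 and compound for 20 min at room temperature. Stopped with 0.5% SDS, run on 20% denaturing PAGE, read by phosphorimager. Cleavage bands scored visually against 1 μM camptothecin on a 0 to +++++ scale.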

The target of assay [7] is T1, DNA topoisomerase 1 (Homo sapiens). The experiment in a line: Poisoning activity at human recombinant Top1 expressed in baculovirus-infected insect Sf9 cells using 3'-[32P]-end-labeled 117 bp DNA as substrate assessed as delay in reversal of drug-enzyme-DNA cleavage complex formation at 1 uM measured over 10 mins by PAGE analysis.
Assay [8] can be described thus: Cytotoxicity against human UACC62 cells. Format: functional. The conditions noted are these: UACC-62. An outline of the steps: as §1
For assay [9], the target named is T1, DNA topoisomerase 1 (Homo sapiens). The assay is described as follows: Poisoning activity at human recombinant Top1 expressed in baculovirus-infected insect Sf9 cells using 3'-[32P]-end-labeled 117 bp DNA as substrate assessed as trapping of enzyme cleavage complex at 0.005 to 100 uM measured after 20 mins by PAGE analysis. In outline: as §2
Assay [10] in a line: Cytotoxicity against human HCT116 cells. Format: functional. The conditions noted are these: HCT-116. In outline: as §1

SMILES strings stand for the structures. Active and inactive are the calls of the source.

What is called GI50 is the concentration that inhibits growth by half. Consider `O=C1c2cc(O)ccc2-c2c1c1ccc([N+](=O)[O-])cc1c(=O)n2CCCBr`, for which the concentration for 50% growth inhibition (GI50) in assay [1] is less than 10 nM; in assay [2], less than 10 nM; in [3], 23 nM; in [4] it was less than 10 nM; in [5], less than 10 nM; in assay [8] it was less than 10 nM. For the same molecule, the GI50 in assay [10] was less than 10 nM. The inhibition entry in assay [6] was “Active”. The result in assay [7] and in assay [9] was Active.
Regarding `CC[C@@]1(O)C(=O)OCc2c1cc1n(c2=O)Cc2cc3ccccc3nc2-1`, the outcome in assay [7] was inactive.

(Values after ChEMBL document CHEMBL3421537, “Synthesis and biological evaluation of nitrated 7-, 8-, 9-, and 10-hydroxyindenoisoquinolines as potential dual topoisomerase I (Top1)-tyrosyl-DNA phosphodiesterase I (TDP1) inhibitors” (J Med Chem, 2015).)
